Compound activity (PubChem)
NS3 helicase inh – inhibitors of HCV NS3 helicase, primary screen, biochemical, Cy5 molecular beacon fluorescence | Hepatitis C virus NS3 helicase | 290,000 tested, 0.56% active | AID 1800, 2009 | NS3 helicase DNA unwinding | inhibition, % at 10.9 µM;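 active = inhibition above the mean of all tested compounds plus 3 SD, set per campaign, cut at about 35% in these data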;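 also: 0% = DMSO wells and 100% = thioflavine S control wells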
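test system = hepatitis C virus NS3 helicase domain fragment enzyme | reagent = annealed dual-labelled DNA beacon duplex, ATP-started | times = 1 h at 25 °C | detection = Cy5 fluorescence, 0 and 60 min reads | read-out basis = percent inhibition from t60/t0 fluorescence ratio | control set = DMSO and thioflavine S | replication = one well per compound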
EBNA-1 inh – EBNA-1 DNA-binding inhibitors, primary screen, biochemical, fluorescence polarization; inhibition, % at 14.8 µM; 300,000 tested, 0.34% active; AID 1950, 2009; in the data active = inhibition above about 28%
ZTA counter – ZTA (EBV) inhibition in EBNA-1 counter-screen. ZTA-DNA binding, fluorescence polarization. inhibition, % at 11 µM. 320,000 tested, 0.15% active; in the data active = inhibition above about 33%
Target sequence (P03206 whole entry, looked up): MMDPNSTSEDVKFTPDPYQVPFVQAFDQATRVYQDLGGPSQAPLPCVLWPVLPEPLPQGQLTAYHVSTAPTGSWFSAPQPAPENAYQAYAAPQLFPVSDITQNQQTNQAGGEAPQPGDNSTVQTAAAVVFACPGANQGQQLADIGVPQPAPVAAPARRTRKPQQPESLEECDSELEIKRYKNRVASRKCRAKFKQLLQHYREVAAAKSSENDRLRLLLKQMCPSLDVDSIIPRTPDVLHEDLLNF
DNA FID counter – compounds displacing fluorescent DNA intercalator, primary screen, artefact control for HCV NS3 helicase inhibitor project, biochemical, FID fluorescence; 290,000 tested, 0.17% active; inhibition, % at 7.9 µM; DNA fluorescent intercalator displacement; AID 1845, 2009; in the data active = inhibition above about 37%;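 also: 0% = vehicle and 100% = reference compound; higher means more ethidium bromide displaced from hairpin DNA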
FGF22 binding – binders of human FGF22 protein, primary screen, FGF22 synaptogenesis inhibitor project, biophysical, thermal shift, single point | AID 651658, 2012 | recombinant FGF22 thermal shift, SYPRO orange fluorescence; percent of sucrose octasulfate shift, DMSO zero | activity (Tm shift, normalised), % at 9.99 µM | 340,000 tested, 1.5% active | Fibroblast growth factor 22 (Homo sapiens), Q9HCT0;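 active = mean Tm shift, scaled 0 neutral to 100 positive control, at about 1.3% or above, every replicate too, limit read from the data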
Target sequence (Q9HCT0 whole entry, looked up): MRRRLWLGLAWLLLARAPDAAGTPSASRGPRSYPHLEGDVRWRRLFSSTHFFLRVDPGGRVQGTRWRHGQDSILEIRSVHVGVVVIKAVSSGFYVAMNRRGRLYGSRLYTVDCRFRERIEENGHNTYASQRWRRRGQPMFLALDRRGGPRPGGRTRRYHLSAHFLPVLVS
GRIN3A LBD mod – binders of NR3A ligand-binding domain, primary screen, biophysical, differential scanning fluorimetry, uHTS | Glutamate receptor ionotropic, NMDA 3A (GRIN3A) ligand-binding domain | NR3A LBD differential scanning fluorimetry, Tm shift; 0% = protein alone, 100% = glycine-bound protein | Tm shift relative to glycine control, % at 25 µM | 340,000 tested, 2.5% active | AID 1259313, 2017;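 active = melting temperature shift of at least 10% of the positive control shift, at one fixed dose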
Active calls of the source: *; nt = not tested or not shown. A selection: hits, their analogues and other compounds. The true share with any hit is near 3.6%.

SMILES	NS3 helicase inh	EBNA-1 inh	ZTA counter	DNA FID counter	FGF22 binding	GRIN3A LBD mod
CO[C@H]1CN(C)C(=O)c2cc(NC(=O)c3ccccc3F)ccc2OC[C@@H](C)N(C(=O)c2ccccc2F)C[C@@H]1C	nt	nt	nt	nt	0.1	nt
c1ccc(-c2cc3ccccc3[nH]2)cc1	-3.7	9.5	5.0	-2.0	0.2	0.6
CCN1CCc2c(sc(NC(=O)Cc3ccccc3)c2C(N)=O)C1	-2.1	-7.8	14.5	-1.2	-0.3	-0.3
O=C(CCN1C(=O)C2CC=C(Cl)CC2C1=O)NCc1ccccc1 (stereo not given)	-2.7	11.2	6.4	-1.9	nt	0.6
COC(=O)Cc1cc(=O)[nH]c(/N=C(\N)Nc2cccc(C)c2)n1	0.5	-2.8	-0.2	-16.0	43.1*	-0.8
CCc1cc(=O)oc2cc(OCC(=O)N3CCC[C@H]3C(=O)O)ccc12	5.0	1.5	-9.7	95.2*	-0.2	-0.5
CC(NC(=O)COC(=O)/C=C/c1ccc([N+](=O)[O-])cc1)c1ccccc1 (stereo not given)	6.1	2.1	4.4	1.4	0.3	-11.2
C[C@@H](NC(=O)C[C@H]1CC[C@H](NC(=O)Cc2ccccn2)[C@@H](CO)O1)c1ccccc1	nt	nt	nt	nt	-0.1	nt
O=C(N/N=C/c1cccc(O)c1)N/N=C/c1cccc(O)c1	0.3	2.4	4.7	-8.6	0.1	10.0*
CN(C)c1ccc(NC(=O)/C=C/c2ccccc2Cl)cc1	4.8	1.0	-0.2	3.7	nt	30.6*
O=C(Nc1ccc(N2CCOCC2)cc1)Nc1ccc2nc(-c3ccco3)c(-c3ccco3)nc2c1	-4.8	-8.7	-1.8	-9.3	nt	3.3
COc1cc(C(F)(F)F)c(C(=O)N(C)Cc2cccc(Cl)c2)cn1	4.7	-0.3	-7.9	-25.8	-0.1	13.9*
COc1ccc2nc(Nc3ccccc3)sc2c1	-12.2	-4.1	-22.0	-2.3	0.6	29.8*
C[C@@H]1CN([C@@H](C)CO)C(=O)c2cc(NC(=O)Nc3ccccc3)ccc2O[C@@H]1CN(C)C(=O)Nc1ccc(C(F)(F)F)cc1	nt	nt	nt	nt	0.2	nt
O=C(C[C@H]1CC[C@@H]2[C@H](COC[C@H](O)CN2C(=O)c2ccccc2)O1)NCCCN1CCOCC1	nt	nt	nt	nt	0.4	nt
Cc1ccc(NC(=O)N/C=C/c2ccccc2)cc1	6.5	-2.5	-10.1	0.3	nt	1.0
Cn1c(SCC(=O)N2c3ccccc3Sc3ccc(Cl)cc32)nnc1-c1ccco1	-4.0	0.8	-2.2	-10.9	nt	10.5*
COc1cc(/C=C2/C(=N)N3C(=NC2=O)SN=C3S(=O)(=O)C(C)C)ccc1OC(=O)c1ccco1	-0.6	7.4	17.2	-26.7	1.4*	3.4
O=C(N[C@H]1C=C[C@H](CC(=O)N2CCN(c3ccccc3)CC2)O[C@@H]1CO)c1ccccc1	nt	nt	nt	nt	0.0	nt
COc1ccc(CCNC(=O)c2cccs2)cc1	12.0	-12.4	-1.9	0.1	-0.1	30.9*
NS(=O)(=O)c1ccc(N/C=C\C(=O)c2ccc(F)cc2)cc1	0.5	3.9	3.0	-3.5	0.0	-6.4
N#CCOC(=O)[C@H](Cc1c[nH]c2ccccc12)NS(=O)(=O)c1ccc(Cl)cc1	-10.8	-15.1	-17.2	-15.5	1.2	28.7*
CC(C)[C@H](NC(=O)c1ccccc1)C(=O)OCC(=O)Nc1ccc(S(=O)(=O)N2CCOCC2)cc1	nt	nt	nt	nt	42.9*	-2.3
Cc1ccc2nc(N/N=C\c3ccc([N+](=O)[O-])o3)nc(-c3ccccc3)c2c1	-0.4	-5.5	7.5	-4.7	nt	-8.3
Cn1cccc1Cc1nnc(SCC(=O)N2CCCC2)n1CCc1ccccc1	9.8	13.1	18.0	-37.0	43.1*	2.3
SMILES	NS3 helicase inh	EBNA-1 inh	ZTA counter	DNA FID counter	FGF22 binding	GRIN3A LBD mod
Cc1noc(C)c1S(=O)(=O)N(C)C[C@@H]1Oc2ccc(NC(=O)NC3CCCCC3)cc2CC(=O)N([C@H](C)CO)C[C@H]1C	nt	nt	nt	nt	-0.3	nt
CCC1CCCCN1S(=O)(=O)c1ccc(C(=O)N(CCCN(C)C)c2nc3cc4c(cc3s2)OCO4)cc1 (stereo not given)	-39.0	3.2	5.6	38.8*	-0.1	-2.1
CCOC(=O)c1nc(NCc2ccccc2)c2ccccc2n1	4.4	-17.2	-11.4	-18.8	43.7*	-1.9
C[C@@H]1CN([C@@H](C)CO)C(=O)Cc2cc(NC(=O)NC3CCCCC3)ccc2O[C@H]1CN(C)Cc1ccc(C(=O)O)cc1	nt	nt	nt	nt	0.0	nt
Cc1ccc(S(=O)(=O)N2CCCCC2)cc1NC(=O)COC(=O)C1CC2C=CC1C2 (stereo not given)	1.1	1.7	2.5	-16.3	nt	10.3*
O=C(N/N=C/c1ccc(OC(=O)c2ccccc2Cl)cc1)c1cc(O)cc(O)c1	14.2	nt	nt	-28.7	-0.1	12.6*
Cc1cc(C(=O)NN)c2cc(Br)ccc2n1	-0.6	4.8	11.1	-6.5	0.0	0.5
O=C(/C=C/c1cccs1)c1ccc(NC(=O)c2cccc(Br)c2)cc1	4.4	1.1	9.6	-4.3	nt	27.1*
C[C@@H]1CN([C@H](C)CO)C(=O)Cc2cc(NS(=O)(=O)c3ccc(Cl)cc3)ccc2O[C@H]1CN(C)C(=O)Nc1ccccc1	nt	nt	nt	nt	0.0	nt
COc1cc(OC)c(NC(=S)Nc2cccc(C(C)=O)c2)cc1Cl	-8.2	9.8	19.2	-6.1	nt	-1.6
COc1cc(C(=S)N2CCCC2)ccc1OS(=O)(=O)c1ccc(NC(C)=O)cc1	2.3	-1.8	-9.0	-10.6	1.0	20.2*
O=C(C[C@H]1CC[C@H](NC(=O)Nc2cccc(F)c2)[C@H](CO)O1)NCC1CCCCC1	nt	nt	nt	nt	0.1	nt
COc1ccc(CNC(=O)c2ccc(S(=O)(=O)N3CCOCC3)cc2)cc1	nt	nt	nt	nt	77.8*	2.2
CC(C)CC#Cc1cnc2c(c1)C(=O)N([C@H](C)CO)C[C@@H](C)[C@H](CN(C)Cc1ccccc1C(=O)O)O2	nt	nt	nt	nt	-0.2	nt
COc1ccc(NC(=O)CN(C)C(=O)CN2C(=O)NC3(CCCCC3)C2=O)cc1	nt	nt	-6.3	nt	0.0	1.4
COc1ccccc1NC(=O)NCCc1c[nH]c2ccccc12	-10.3	-10.3	-5.7	-3.4	0.1	-3.5
C[C@@H]1CN([C@@H](C)CO)S(=O)(=O)c2ccc(C#Cc3ccc(F)cc3)cc2O[C@@H]1CN(C)S(=O)(=O)c1ccc(F)cc1	nt	nt	nt	nt	0.5	nt
